Screening data from PubChem.
MC4R barr agon: MC4R agonists recruiting beta-arrestin, primary screen, cell-based, luminescence, agonist arm of biased-ligand search; Melanocortin receptor 4 (Homo sapiens), P32245; U2OS MC4R beta-arrestin complementation; percent of melanotan II response, DMSO zero; AID 540308, 2011; actives 0.98% (n = 360,000); activation, % at 8.9 µM;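 active = activation above a per-plate cutoff, the mean activation of sample wells on that plate plus 3 SD, cut at about 8% in these data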
MC4R antag cAMP: MC4R antagonists of cAMP signaling, primary screen, cell-based, TR-FRET, antagonist arm of biased-ligand search. Melanocortin receptor 4 (Homo sapiens), P32245. MC4R-expressing cells, MTII-stimulated cAMP, LANCE TR-FRET. inhibition, % at 6.5 µM. actives 0.48% (n = 360,000). AID 540295, 2011;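 active = inhibition above its plate's cutoff, the mean of tested wells on that plate plus 3 SD, cut at about 29% in these data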;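 note: 0% = Melanotan II alone and 100% = Melanotan II plus saturating MCL0020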
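System – human MC4R-expressing U2OS cells · Also added – Melanotan II · Dosing – one concentration, 6.5 µM nominal · Timing – 30-min compound, 1-h challenge, 1-h detection, room temperature · Measured by – Eu-cAMP/anti-cAMP TR-FRET, emission 671 nm · Replicates – singlicate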
EBI2 antag: EBI2 receptor antagonists, beta-arrestin recruitment, primary screen, cell-based, luminescence, 7a,25-OHC stimulation, uHTS | G-protein coupled receptor 183 (Homo sapiens), P32249 | 7a,25-OHC stimulated | inhibition, % at 5 µM | actives 0.81% (n = 360,000); in the data active = inhibition above about 38%;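 note: enzyme fragment complementation signal reports receptor beta-arrestin coupling in cells; 0% = agonist plus DMSO wells and 100% = wells without agonist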
m5-HT2A agonist: mouse Htr2a agonists via beta-arrestin recruitment, primary screen, cell-based, luminescence. 5-hydroxytryptamine receptor 2A (Mus musculus), P35363. actives 0.66% (n = 360,000). activation, % at 7.6 µM. AID 624169, 2012. CHO-K1 mHTR2A beta-arrestin complementation; percent of 30 µM serotonin response;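 active = activation above a run cutoff, the mean activation of all tested compounds plus 3 SD, cut at about 14% in these data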;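 note: 0% = plate median of compound wells and 100% = 30 µM serotonin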
MC4R barr ag: MC4R beta-arrestin agonists, retest, confirmation, cell-based, luminescence, U2OS; activation, % at 8.9 µM; actives 31% (n = 2,400); shares compounds with MC4R barr agon; AID 602192, 2012; U2OS MC4R beta-arrestin recruitment; scaled DMSO 0%, Melanotan II 100%;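 active = mean activation across replicates above the hit cutoff set in the earlier primary screen, cut at about 8% in these data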
MOR-DOR barr ag: agonists of MOR-DOR heterodimerization, counter-screen for MC4R biased agonist project, cell-based, luminescence | activation, % at 9.2 µM | shares compounds with MC4R barr agon | actives 5.8% (n = 2,400) | U2OS PathHunter beta-arrestin, beta-gal luminescence; percent of deltorphin B response, DMSO zero;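 active = mean activation across replicates exceeds the hit threshold derived in the earlier primary screen, cut at about 18% in these data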;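 note: 100% = deltorphin B at 0.9 µM final and 0% = DMSO alone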
Target sequence (P35372 whole entry, looked up): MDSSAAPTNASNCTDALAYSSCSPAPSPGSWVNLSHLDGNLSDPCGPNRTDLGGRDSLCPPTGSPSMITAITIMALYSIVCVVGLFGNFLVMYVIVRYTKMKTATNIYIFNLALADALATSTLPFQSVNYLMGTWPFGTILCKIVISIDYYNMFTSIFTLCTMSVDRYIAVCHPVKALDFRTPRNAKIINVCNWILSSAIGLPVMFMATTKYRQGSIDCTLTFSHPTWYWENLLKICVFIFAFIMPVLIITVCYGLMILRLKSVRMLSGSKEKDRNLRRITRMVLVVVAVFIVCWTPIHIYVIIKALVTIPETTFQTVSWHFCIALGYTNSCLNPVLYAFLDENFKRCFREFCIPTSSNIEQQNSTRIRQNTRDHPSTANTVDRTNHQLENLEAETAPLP
Target sequence (P41143 whole entry, looked up): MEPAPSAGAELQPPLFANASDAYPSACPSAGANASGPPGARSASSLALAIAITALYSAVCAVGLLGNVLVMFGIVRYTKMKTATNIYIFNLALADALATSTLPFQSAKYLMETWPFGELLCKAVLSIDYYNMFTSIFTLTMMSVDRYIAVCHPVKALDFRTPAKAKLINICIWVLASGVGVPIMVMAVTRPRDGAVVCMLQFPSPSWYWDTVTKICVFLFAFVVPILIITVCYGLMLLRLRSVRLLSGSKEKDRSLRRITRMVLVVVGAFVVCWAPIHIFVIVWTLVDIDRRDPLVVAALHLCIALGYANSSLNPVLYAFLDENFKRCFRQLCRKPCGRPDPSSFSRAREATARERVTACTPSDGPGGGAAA
* hit, by the source's call; ! = not confirmed by another sample. Sampled rows, rich in hits. Any-hit rate of the full collection: about 2.8%.

`Cc1ccc2nc(-c3cccc(NS(C)(=O)=O)c3)cc(-c3ccccc3)c2c1` gave MC4R barr agon 11.0*, MC4R antag cAMP 0.0, EBI2 antag 21.2, m5-HT2A agonist 14.3, MC4R barr ag 7.5 and MOR-DOR barr ag 3.1.
For Cc1ccc(S(=O)(=O)N2C[C@H]3C(=O)C[C@@H](c4ccccc4)N(S(=O)(=O)c4ccccc4)[C@H]3C[C@H]2c2ccccc2)cc1 the results were EBI2 antag 10.9 and m5-HT2A agonist -0.8.
COC(=O)[C@]1(Sc2ccccc2)CC(=O)N[C@@H]1c1ccccc1 was read as EBI2 antag 1.8 and m5-HT2A agonist -0.5.
For CN(C)C(=O)/C(C#N)=C\c1cc(Br)c(Sc2ccc(Cl)cc2)o1 the results were MC4R barr agon 13.8*, MC4R antag cAMP 4.6, EBI2 antag 27.1, m5-HT2A agonist 2.0, MC4R barr ag 0.0 and MOR-DOR barr ag 5.6.
Cc1cccc2cc3c(NC(=O)c4ccccn4)nn(C)c3nc12 was read as MC4R barr agon 12.7*, MC4R antag cAMP -3.2, EBI2 antag -45.6, m5-HT2A agonist 0.1, MC4R barr ag 1.6 and MOR-DOR barr ag 4.3.
`CCCCNC(=O)C1(C)CCC(=O)N1C1CC1` (stereo not given) gave EBI2 antag -9.2 and m5-HT2A agonist 1.1.
`COC(=O)[C@@]12C[C@@H](CC(=O)NCc3cccc4ccccc34)C(=O)N(Cc3ccccc3)C1=CCC(C)(C)C2` gave EBI2 antag 19.0 and m5-HT2A agonist -4.9.
For O=C(CSc1c(Cl)cccc1Cl)NC1CCCc2ccccc21 (stereo not given) the results were MC4R barr agon 31.1*, MC4R antag cAMP 3.2, EBI2 antag 9.0, m5-HT2A agonist -5.5, MC4R barr ag -2.8 and MOR-DOR barr ag 3.9.
For COc1cccc(-c2cc(NC=O)c3ncc(-c4ccc(F)c(Cl)c4)n3c2)c1 the results were MC4R barr agon 16.2*, MC4R antag cAMP 7.7, EBI2 antag 17.6, m5-HT2A agonist -2.5, MC4R barr ag 10.4* and MOR-DOR barr ag 5.7.
For COc1cccc(-c2cnc3c(NC=O)cc(-c4ccccc4)cn23)c1 the results were MC4R barr agon 2.9, MC4R antag cAMP -16.7, EBI2 antag 9.9 and m5-HT2A agonist -6.3.
`Nc1cccc(-c2nc3cc(S(=O)(=O)c4ccc5oc(-c6cccc(N)c6)nc5c4)ccc3o2)c1` gave MC4R barr agon 13.7*, MC4R antag cAMP -2.4, EBI2 antag -1.6, m5-HT2A agonist 3.6, MC4R barr ag 4.9 and MOR-DOR barr ag 7.7.
Screening COc1ccccc1CNC(=O)Nc1nc(C(N)Cc2ccc(Cl)cc2)cs1 (stereo not given) returned MC4R barr agon 25.5*, MC4R antag cAMP 5.6, EBI2 antag 5.7, m5-HT2A agonist -12.3, MC4R barr ag 40.2* and MOR-DOR barr ag 23.4*.
O=c1cc(N2CCN(c3ccc(F)cc3)CC2)[nH]c(=O)n1Cc1ccc(F)cc1 was read as MC4R barr agon 1.0, MC4R antag cAMP -6.3, EBI2 antag -1.8 and m5-HT2A agonist -5.3.
For Cc1ccc(OCC(=O)Nc2ccc(NC(=O)c3ccco3)cc2)c(C)c1 the results were MC4R barr agon 18.4*, MC4R antag cAMP 7.7, EBI2 antag 0.4, m5-HT2A agonist 2.1, MC4R barr ag 0.5 and MOR-DOR barr ag 6.0.
For Cc1ccc(S(=O)(=O)NN=CC=CC=NNS(=O)(=O)c2ccc(C)cc2)cc1 the results were MC4R barr agon 0.5, MC4R antag cAMP 3.9, EBI2 antag 3.3 and m5-HT2A agonist 5.4.
For COc1ccccc1COCC(O)CNCCc1ccc(C(F)(F)F)cc1 (stereo not given) the results were MC4R barr agon 10.8*, MC4R antag cAMP 15.8, EBI2 antag 15.2, m5-HT2A agonist -4.1, MC4R barr ag 7.9 and MOR-DOR barr ag 8.8.
For O=C(Cc1ccc(Cl)cc1)N/N=C1\CCCc2ccccc21 the results were MC4R barr agon 1.6, MC4R antag cAMP 6.5, EBI2 antag -2.9 and m5-HT2A agonist -0.7.
For COc1ccc(N=C2C(=Nc3ccc(OC)cc3)N(c3ccc(OC)cc3)C(=S)N2C)cc1 the results were MC4R barr agon -1.1, MC4R antag cAMP 9.6, EBI2 antag 25.1 and m5-HT2A agonist -0.2.
Screening COC(=O)C[C@@H]1C=C[C@@H](NC(C)=O)[C@@H](CO)O1 returned EBI2 antag -2.9 and m5-HT2A agonist -0.9.
Screening C(=C\c1ccccc1)/CN1CCN(C(c2cccc3ccccc23)c2nnnn2C2CCCC2)CC1 (stereo not given) returned EBI2 antag 29.5 and m5-HT2A agonist -7.4.
Screening COc1ccc(S(=O)(=O)NCC2CCCN(C(=O)c3ccccc3)C2)cc1 (stereo not given) returned MC4R barr agon -1.5, MC4R antag cAMP 6.7, EBI2 antag -10.8 and m5-HT2A agonist -3.2.
`NC(Cc1ccc(Cl)cc1)c1csc(Nc2ccc(-c3ccccc3)nn2)n1` (stereo not given) gave MC4R barr agon 14.6*, MC4R antag cAMP 10.5, EBI2 antag 0.0, m5-HT2A agonist -0.1, MC4R barr ag 33.3* and MOR-DOR barr ag 13.1.
`COc1ccc(Cc2c(-c3ccccc3)nc3c(C)cc(Br)cn23)c(C)c1` gave EBI2 antag 7.4 and m5-HT2A agonist -2.9.
For O=C(NN=Cc1cc(Cl)ccc1[N+](=O)[O-])c1cccc2ccccc12 the results were MC4R barr agon 10.6*, MC4R antag cAMP -1.0, EBI2 antag -2.7, m5-HT2A agonist -4.8, MC4R barr ag 4.4 and MOR-DOR barr ag 8.7.
`CCOc1ccc(Cn2c3ccc(OC)cc3c3nc4ccccc4nc32)cc1OC` gave MC4R barr agon 27.7*, MC4R antag cAMP 7.0, EBI2 antag 28.3, m5-HT2A agonist -3.2, MC4R barr ag 25.6* and MOR-DOR barr ag 4.3.
Cc1ccc(NC(=O)CSc2ccccc2NC(=O)c2ccccc2)cc1Cl was read as MC4R barr agon 12.6*, MC4R antag cAMP 12.0, EBI2 antag 22.7, m5-HT2A agonist -6.7, MC4R barr ag 8.2 and MOR-DOR barr ag 24.1*.
